Laboratory results reported in ChEMBL document CHEMBL1155250, “Novel 1-aminoethyl-3-arylsulfonyl-1H-pyrrolo[2,3-b]pyridines are potent 5-HT(6) agonists” (Bioorg Med Chem, 2009).
The source made the active and inactive calls. The rule behind the calls is not given here.

Experiments:
[1] = target: T1, 5-hydroxytryptamine receptor 6 (Homo sapiens, UniProt P50406); assay: Displacement of [3H]LSD from human cloned 5HT6 receptor expressed in HeLa cells; format: cell-based
Procedure, shortened: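 Radioligand binding used human 5-HT6 receptor stably expressed in HeLa cells with [3H]LSD as the radioligand. Affinity is reported as Ki.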

[2] = target: T1, 5-hydroxytryptamine receptor 6; assay: Agonist activity at human cloned 5HT6 receptor expressed in HeLa cells assessed as induction of adenylyl cyclase activity by RIA relative to serotonin; format: functional, cell-based
Procedure, shortened: (§1)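 Transfected HeLa cells expressing human 5-HT6 were washed with Krebs buffer and preincubated 5 min at 37 °C in Krebs with 500 µM IBMX. They were then stimulated 10 min at 37 °C with compound over 0.1–10000 nM. Agonist potency came from concentration–response curves, and percent efficacy was taken relative to a serotonin maximal response.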

[3] = target: T1, 5-hydroxytryptamine receptor 6; assay: Agonist activity at human cloned 5HT6 receptor expressed in HeLa cells assessed as induction of adenylyl cyclase activity by RIA; format: functional, cell-based; procedure, shortened: as §1
[4] = target: T1, 5-hydroxytryptamine receptor 6; assay: Antagonist activity at human cloned 5HT6 receptor expressed in HeLa cells assessed as inhibition of adenylyl cyclase activity by RIA; format: functional, cell-based
[5] = target: T1, 5-hydroxytryptamine receptor 6; assay: Antagonist activity at human cloned 5HT6 receptor expressed in HeLa cells assessed as inhibition of adenylyl cyclase activity by RIA relative to serotonin; format: functional, cell-based
Homo sapiens [6] = species on record: Homo sapiens; assay: Selectivity ratio of IC50 for human cloned 5HT7 receptor to human cloned 5HT6 receptor
D(4) dopamine receptor = target: T2, D(4) dopamine receptor (Homo sapiens, UniProt P21917); assay: Displacement of [3H]spiperone from human cloned dopamine D4 receptor expressed in CHO-K1 cells; format: cell-based
T2 sequence (P21917 whole entry): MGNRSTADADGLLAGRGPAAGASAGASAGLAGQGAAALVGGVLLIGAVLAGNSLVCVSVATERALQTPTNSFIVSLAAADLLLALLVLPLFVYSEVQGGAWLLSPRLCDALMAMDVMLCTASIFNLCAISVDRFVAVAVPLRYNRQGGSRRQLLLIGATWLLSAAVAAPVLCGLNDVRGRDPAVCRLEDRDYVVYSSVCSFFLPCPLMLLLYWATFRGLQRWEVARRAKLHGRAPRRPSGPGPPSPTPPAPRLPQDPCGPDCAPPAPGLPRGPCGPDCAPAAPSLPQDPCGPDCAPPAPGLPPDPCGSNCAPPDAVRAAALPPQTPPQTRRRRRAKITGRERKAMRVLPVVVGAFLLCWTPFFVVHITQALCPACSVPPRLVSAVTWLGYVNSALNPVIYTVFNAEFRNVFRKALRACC
Procedure, shortened: (§2)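 Binding selectivity used stably expressed human receptors, 5-HT in CHO cells and dopamine in CHO-K1. Radioligands: [125I]DOI for 5-HT2A (agonist radioligand), [3H]-5-HT for 5-HT2C, [3H]LSD for 5-HT7, [3H]spiperone for D2, D3 and D4. Values are IC50 in nM.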

Homo sapiens [7] = species on record: Homo sapiens; assay: Selectivity ratio of IC50 for human cloned 5HT2C receptor to human cloned 5HT6 receptor
[8] = target: T3, 5-hydroxytryptamine receptor 2C (Homo sapiens, UniProt P28335); assay: Displacement of [3H]5-HT from human cloned 5HT2C receptor expressed in CHO cells; format: cell-based; procedure, shortened: as §2
T3 sequence (P28335 whole entry): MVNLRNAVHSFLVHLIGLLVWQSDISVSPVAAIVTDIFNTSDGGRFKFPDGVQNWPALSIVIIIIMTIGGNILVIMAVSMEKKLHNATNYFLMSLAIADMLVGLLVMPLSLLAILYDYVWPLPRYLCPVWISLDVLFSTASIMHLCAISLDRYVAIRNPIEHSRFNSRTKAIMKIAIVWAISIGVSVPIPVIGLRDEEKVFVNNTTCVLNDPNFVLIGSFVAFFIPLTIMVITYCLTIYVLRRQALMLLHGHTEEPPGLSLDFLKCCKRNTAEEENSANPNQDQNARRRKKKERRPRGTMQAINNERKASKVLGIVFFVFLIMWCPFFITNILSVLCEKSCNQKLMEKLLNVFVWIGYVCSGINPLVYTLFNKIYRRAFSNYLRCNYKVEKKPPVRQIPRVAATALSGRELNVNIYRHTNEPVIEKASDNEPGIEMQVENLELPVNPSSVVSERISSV

[9] = target: 5-hydroxytryptamine receptor 7 (Homo sapiens, UniProt P34969); assay: Displacement of [3H]LSD from human cloned 5HT7 receptor expressed in CHO cells; format: cell-based; procedure, shortened: as §2
Homo sapiens [10] = species on record: Homo sapiens; assay: Selectivity ratio of IC50 for human cloned 5HT1D receptor to human cloned 5HT6 receptor
[11] = target: 5-hydroxytryptamine receptor 1D (Homo sapiens) (UniProt P28221); assay: Displacement of [3H]5-HT from human cloned 5HT1D receptor expressed in CHO cells at 1 uM; format: cell-based
Procedure, shortened: (§3)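 Human 5-HT1B, 5-HT1D and 5-HT1F receptors were stably expressed in CHO cells and labelled with [3H]-5-HT. Results are given as percent inhibition at a single 1 µM concentration.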

[12] = target: 5-hydroxytryptamine receptor 2A (Homo sapiens, UniProt P28223); assay: Displacement of [125I]DOI from human cloned 5HT2A receptor expressed in CHO cells; format: cell-based; procedure, shortened: as §2
D(3) dopamine receptor = D(3) dopamine receptor (Homo sapiens, UniProt P35462); assay: Displacement of [3H]spiperone from human cloned dopamine D3 receptor expressed in CHO-K1 cells; format: cell-based; procedure, shortened: as §2
[13] = target: 5-hydroxytryptamine receptor 1B (Homo sapiens) (UniProt P28222); assay: Displacement of [3H]5-HT from human cloned 5HT1B receptor expressed in CHO cells at 1 uM; format: cell-based; procedure, shortened: as §3
Homo sapiens [14] = species on record: Homo sapiens; assay: Selectivity ratio of IC50 for human cloned 5HT1F receptor to human cloned 5HT6 receptor
Homo sapiens [15] = species on record: Homo sapiens; assay: Selectivity ratio of IC50 for human cloned dopamine D3 receptor to human cloned 5HT6 receptor
Homo sapiens [16] = species on record: Homo sapiens; assay: Selectivity ratio of IC50 for human cloned 5HT2A receptor to human cloned 5HT6 receptor
Homo sapiens [17] = species on record: Homo sapiens; assay: Selectivity ratio of IC50 for human cloned 5HT1B receptor to human cloned 5HT6 receptor
D(2) dopamine receptor = D(2) dopamine receptor (Homo sapiens, UniProt P14416); assay: Displacement of [3H]spiperone from human cloned dopamine D2 receptor expressed in CHO-K1 cells; format: cell-based; procedure, shortened: as §2
Homo sapiens [18] = species on record: Homo sapiens; assay: Selectivity ratio of IC50 for human cloned dopamine D2 receptor to human cloned 5HT6 receptor
[19] = target: T4, 5-hydroxytryptamine receptor 1F (Homo sapiens) (UniProt P30939); assay: Displacement of [3H]5-HT from human cloned 5HT1F receptor expressed in CHO cells at 1 uM; format: cell-based; procedure, shortened: as §3
T4 sequence (whole entry): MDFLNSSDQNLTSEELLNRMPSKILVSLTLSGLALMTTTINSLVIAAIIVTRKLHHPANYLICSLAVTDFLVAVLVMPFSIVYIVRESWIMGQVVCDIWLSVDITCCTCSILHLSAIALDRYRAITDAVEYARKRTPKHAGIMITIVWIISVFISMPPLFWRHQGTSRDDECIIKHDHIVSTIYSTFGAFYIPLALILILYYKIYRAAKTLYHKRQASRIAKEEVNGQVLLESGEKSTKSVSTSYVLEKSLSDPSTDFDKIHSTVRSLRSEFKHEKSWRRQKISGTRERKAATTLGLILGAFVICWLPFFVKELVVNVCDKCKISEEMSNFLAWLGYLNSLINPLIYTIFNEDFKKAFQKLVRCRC

Homo sapiens [20] = species on record: Homo sapiens; assay: Selectivity ratio of IC50 for human cloned dopamine D4 receptor to human cloned 5HT6 receptor
Rattus norvegicus [21] = assay: Increase in extracellular GABA level in Sprague-Dawley rat frontal cortex at 30 mg/kg, sc; format: functional, organism-based; parameters: dose 30 mg/kg
Procedure, shortened: (§4)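 Rats received a single acute subcutaneous dose of 30 mg/kg. Extracellular GABA and glutamate in frontal cortex were followed over time from about −100 to 350 min around dosing and compared with vehicle-treated animals, with significance set at P < 0.05.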

Rattus norvegicus [22] = assay: Increase in extracellular glutamate level in Sprague-Dawley rat frontal cortex at 30 mg/kg, sc; format: functional, organism-based; parameters: dose 30 mg/kg; procedure, shortened: as §4
Rattus norvegicus [23] = assay: Inhibition of schedule-induced polydipsia in po dosed Sprague-Dawley rat assessed as reduction of adjunctive drinking behavior; format: functional
Procedure, shortened: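 In the schedule-induced polydipsia model, rats were dosed orally at 30, 56 and 100 mg/kg against a vehicle group. Adjunctive drinking was measured, an ED50 was derived, and comparison with vehicle used P < 0.05.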

Sequence of 5-hydroxytryptamine receptor 7 (P34969 whole entry): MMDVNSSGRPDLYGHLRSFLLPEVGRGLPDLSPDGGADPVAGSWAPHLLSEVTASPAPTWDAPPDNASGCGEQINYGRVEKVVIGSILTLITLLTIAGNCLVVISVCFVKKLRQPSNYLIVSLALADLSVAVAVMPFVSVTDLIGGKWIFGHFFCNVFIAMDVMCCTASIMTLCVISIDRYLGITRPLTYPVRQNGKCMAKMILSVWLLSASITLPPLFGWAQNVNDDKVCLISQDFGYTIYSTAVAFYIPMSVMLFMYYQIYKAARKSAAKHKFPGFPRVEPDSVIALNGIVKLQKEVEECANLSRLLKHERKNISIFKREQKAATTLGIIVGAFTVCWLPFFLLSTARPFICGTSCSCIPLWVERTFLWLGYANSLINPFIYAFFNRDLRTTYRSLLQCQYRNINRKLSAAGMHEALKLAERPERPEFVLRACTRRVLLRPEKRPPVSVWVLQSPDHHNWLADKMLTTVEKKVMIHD
T1 sequence (P50406 whole entry): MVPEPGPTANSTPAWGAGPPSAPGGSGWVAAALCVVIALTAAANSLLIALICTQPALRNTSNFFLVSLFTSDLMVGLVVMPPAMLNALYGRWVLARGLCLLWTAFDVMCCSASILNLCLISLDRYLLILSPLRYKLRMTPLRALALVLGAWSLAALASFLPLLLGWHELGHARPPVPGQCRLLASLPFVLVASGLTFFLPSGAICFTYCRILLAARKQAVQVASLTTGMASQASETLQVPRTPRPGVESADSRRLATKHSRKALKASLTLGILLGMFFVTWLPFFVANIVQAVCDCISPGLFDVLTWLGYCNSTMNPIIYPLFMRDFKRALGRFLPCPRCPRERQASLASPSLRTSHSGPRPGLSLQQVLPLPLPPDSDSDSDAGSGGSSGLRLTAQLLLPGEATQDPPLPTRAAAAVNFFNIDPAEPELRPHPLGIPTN
Sequence of D(2) dopamine receptor (P14416 whole entry): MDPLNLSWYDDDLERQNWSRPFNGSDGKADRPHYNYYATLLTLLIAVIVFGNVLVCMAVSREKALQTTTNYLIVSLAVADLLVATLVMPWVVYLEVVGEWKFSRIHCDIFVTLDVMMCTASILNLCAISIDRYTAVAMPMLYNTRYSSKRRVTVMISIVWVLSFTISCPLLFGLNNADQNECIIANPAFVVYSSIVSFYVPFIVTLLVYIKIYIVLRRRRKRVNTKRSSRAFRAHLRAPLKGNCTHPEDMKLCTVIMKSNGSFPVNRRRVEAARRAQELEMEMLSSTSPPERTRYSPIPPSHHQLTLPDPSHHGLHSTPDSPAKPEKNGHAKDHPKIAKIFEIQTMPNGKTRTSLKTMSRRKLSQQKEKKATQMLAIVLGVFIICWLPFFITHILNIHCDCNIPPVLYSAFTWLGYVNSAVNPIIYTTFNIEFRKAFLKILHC
Sequence of D(3) dopamine receptor (P35462 whole entry): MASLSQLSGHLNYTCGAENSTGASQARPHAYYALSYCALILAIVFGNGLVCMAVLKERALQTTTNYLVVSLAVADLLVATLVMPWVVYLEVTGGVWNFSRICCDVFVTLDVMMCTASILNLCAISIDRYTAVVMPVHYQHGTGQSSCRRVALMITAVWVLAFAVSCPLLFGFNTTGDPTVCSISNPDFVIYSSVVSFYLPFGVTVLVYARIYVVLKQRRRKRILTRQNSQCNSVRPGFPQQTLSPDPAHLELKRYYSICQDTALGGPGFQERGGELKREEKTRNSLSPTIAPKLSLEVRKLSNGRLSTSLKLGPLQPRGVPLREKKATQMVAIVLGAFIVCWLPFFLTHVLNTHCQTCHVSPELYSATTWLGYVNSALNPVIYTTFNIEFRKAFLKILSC
Sequence of 5-hydroxytryptamine receptor 2A (P28223 whole entry): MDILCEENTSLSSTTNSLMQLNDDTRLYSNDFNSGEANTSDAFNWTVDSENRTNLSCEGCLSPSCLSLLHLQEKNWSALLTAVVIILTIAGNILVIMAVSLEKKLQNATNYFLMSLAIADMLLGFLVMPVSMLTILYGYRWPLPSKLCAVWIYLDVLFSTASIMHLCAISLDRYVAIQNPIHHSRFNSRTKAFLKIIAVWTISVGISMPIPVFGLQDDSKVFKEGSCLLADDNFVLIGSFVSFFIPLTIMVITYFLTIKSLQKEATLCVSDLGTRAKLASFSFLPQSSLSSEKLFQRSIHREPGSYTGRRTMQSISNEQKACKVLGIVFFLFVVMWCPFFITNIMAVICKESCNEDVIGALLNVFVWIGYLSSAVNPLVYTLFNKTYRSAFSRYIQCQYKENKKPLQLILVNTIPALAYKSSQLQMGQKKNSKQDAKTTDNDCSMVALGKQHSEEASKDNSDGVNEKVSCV
Sequence of 5-hydroxytryptamine receptor 1B (Homo sapiens) (P28222 whole entry): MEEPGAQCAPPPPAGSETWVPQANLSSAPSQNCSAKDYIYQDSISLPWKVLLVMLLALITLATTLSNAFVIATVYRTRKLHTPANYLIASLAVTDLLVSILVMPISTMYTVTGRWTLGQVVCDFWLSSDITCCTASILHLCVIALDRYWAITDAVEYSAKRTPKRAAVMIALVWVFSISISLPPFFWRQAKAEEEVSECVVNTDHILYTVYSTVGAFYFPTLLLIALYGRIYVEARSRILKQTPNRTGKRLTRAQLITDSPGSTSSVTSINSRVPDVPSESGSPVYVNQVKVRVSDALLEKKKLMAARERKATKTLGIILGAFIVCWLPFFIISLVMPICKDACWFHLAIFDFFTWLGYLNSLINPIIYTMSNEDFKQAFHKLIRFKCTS
Sequence of 5-hydroxytryptamine receptor 1D (Homo sapiens) (P28221 whole entry): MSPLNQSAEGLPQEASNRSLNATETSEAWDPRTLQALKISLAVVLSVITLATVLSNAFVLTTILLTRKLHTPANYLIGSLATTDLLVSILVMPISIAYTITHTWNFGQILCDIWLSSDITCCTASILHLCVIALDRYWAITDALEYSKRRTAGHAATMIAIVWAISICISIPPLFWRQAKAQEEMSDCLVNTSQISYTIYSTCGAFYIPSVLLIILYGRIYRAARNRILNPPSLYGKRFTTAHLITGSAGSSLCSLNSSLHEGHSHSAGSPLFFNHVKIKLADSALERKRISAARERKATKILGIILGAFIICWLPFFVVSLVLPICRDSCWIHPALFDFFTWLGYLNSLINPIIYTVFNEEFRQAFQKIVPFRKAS

## NCCn1cc(S(=O)(=O)c2cc(Cl)cc(Cl)c2)c2cccnc21
[1]
  Ki: 2.9 nM
[2]
  Emax: 65%
[3]
  EC50: 35 nM

## Cc1c(S(=O)(=O)c2ccccc2)c2cccnc2n1CCN(C)C
[1]
  Ki: 4.7 nM
[2]
  Emax: 100%
[3]
  EC50: 47 nM

## CN(C)CCn1cc(S(=O)(=O)c2ccccc2)c2ccccc21
[2]
  Emax: 63%
[3]
  EC50: 366 nM

## CN(C)CCn1cc(S(=O)(=O)c2ccccc2)c2cccnc21
[2]
  Emax: 94%
[3]
  EC50: 25 nM

## CN(C)CCn1cc(S(=O)(=O)c2c(Cl)cccc2Cl)c2cccnc21
[2]
  Emax: 66%
[3]
  EC50: 31 nM

## CNCCn1cc(S(=O)(=O)c2cccc(Cl)c2)c2cccnc21
[4]
  IC50: 8.3 nM
[5]
  Imax: 100%

## CN(C)CCn1cc(S(=O)(=O)c2cccc3ccccc23)c2cccnc21
Homo sapiens [6]
  Ratio IC50: > 50
D(4) dopamine receptor
  IC50: > 5000 nM
Homo sapiens [7]
  Ratio IC50: > 50
[8]
  IC50: 1140 nM
[9]
  IC50: 511 nM
Homo sapiens [10]
  Ratio IC50: > 50
[2]
  Emax: 63%
[11]
  inhibition: 0%
[12]
  IC50: 938 nM
D(3) dopamine receptor
  IC50: 1560 nM
[13]
  inhibition: 40%
Homo sapiens [14]
  Ratio IC50: > 50
Homo sapiens [15]
  Ratio IC50: > 50
Homo sapiens [16]
  Ratio IC50: > 50
Homo sapiens [17]
  Ratio IC50: > 50
[3]
  EC50: 51 nM
D(2) dopamine receptor
  IC50: > 5000 nM
Homo sapiens [18]
  Ratio IC50: > 50
[19]
  inhibition: 10%
Homo sapiens [20]
  Ratio IC50: > 50

## NCCn1cc(S(=O)(=O)c2cccc(Cl)c2)c2cccnc21
[1]
  Ki: 2 nM
D(4) dopamine receptor
  IC50: > 5000 nM
[8]
  IC50: 44 nM
[9]
  IC50: 1360 nM
[2]
  Emax: 94%
[12]
  IC50: 11 nM
D(3) dopamine receptor
  IC50: > 5000 nM
[3]
  EC50: 18 nM
D(2) dopamine receptor
  IC50: > 5000 nM

## NCCn1cc(S(=O)(=O)c2ccc(F)cc2)c2cccnc21
[2]
  Emax: 100%
[3]
  EC50: 166 nM

## CN(C)CCn1cc(S(=O)(=O)c2cc(Cl)cc(Cl)c2)c2cccnc21
[1]
  Ki: 4.3 nM
[2]
  Emax: 80%
[3]
  EC50: 28 nM

## CN(C)CCn1cc(S(=O)(=O)c2cccc(F)c2)c2cccnc21
Rattus norvegicus [21]
  Activity: Active
D(4) dopamine receptor
  IC50: > 5000 nM
[8]
  IC50: 644 nM
[9]
  IC50: 4760 nM
[2]
  Emax: 100%
[11]
  inhibition: 16%
[12]
  IC50: 351 nM
D(3) dopamine receptor
  IC50: > 5000 nM
[13]
  inhibition: 30%
D(2) dopamine receptor
  IC50: > 5000 nM
Rattus norvegicus [22]
  Activity: inactive
[19]
  inhibition: 22%
Rattus norvegicus [23]
  ED50: 89.5 mg/kg

## CN(C)CCn1cc(S(=O)(=O)c2c(Cl)nc3sccn23)c2cccnc21
[1]
  Ki: 0.9 nM
[2]
  Emax: 71%
[3]
  EC50: 120 nM

## Cc1c(S(=O)(=O)c2ccccc2)c2cccnc2n1CCN
[1]
  Ki: 4.2 nM
[2]
  Emax: 85%
[3]
  EC50: 20 nM
